Test results reported in ChEMBL document CHEMBL3272334, “Folate antagonists. 10. Synthesis and antimalarial effects of 6-[[(aryl and aralkyl)amino]methyl]-2,4-pteridinediamines and -pteridinediamine 8-oxides” (1978).
Converted amounts (≈) assume the structure as drawn. The source made the active and inactive calls. The rule behind the calls is not given here.

Key:
Plasmodium berghei [1] = experiment: Antimalarial activity against drug-sensitive trophozoite stage of Plasmodium berghei infected in mouse assessed as increase in mean survival time up to 640 mg/kg, sc administered 72 hrs post infection; format: functional, organism-based; design: dose 640 mg/kg
Plasmodium berghei [2] = experiment: Antimalarial activity against drug-sensitive trophozoite stage of Plasmodium berghei infected in mouse assessed as survival over 60 days at 320 mg/kg, sc administered 72 hrs post infection; format: functional, organism-based; design: dose 320 mg/kg
Plasmodium berghei [3] = experiment: Antimalarial activity against trophozoite stage of Plasmodium berghei infected in mouse assessed as increase in mean survival time at 40 mg/kg, sc administered 72 hrs post infection; format: functional; conditions: route subcutaneous
Plasmodium cynomolgi [4] = experiment: Antimalarial activity against trophozoite stage of Plasmodium cynomolgi infected in rhesus monkey at 3.16 mg/kg, po; format: functional, organism-based; design: dose 3.16 mg/kg
Method in brief: (§1)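 Rhesus monkey, one oral dose. Trophozoite-induced P. cynomolgi infection at 3.16 mg/kg; sporozoite-induced P. cynomolgi infection at 10 mg/kg.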

Plasmodium cynomolgi [5] = experiment: Antimalarial activity against sporozoite stage of Plasmodium cynomolgi infected in rhesus monkey at 10 mg/kg; format: functional, organism-based; design: dose 10 mg/kg; method in brief: as §1
Enterococcus faecalis = experiment: Antibacterial activity against Streptococcus faecalis MGH2 assessed as growth inhibition by gradient plate test; format: functional
Method in brief: (§2)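 Modified gradient-plate method, in vitro. Panel: Streptococcus faecalis MGH-2, normal S. aureus UC-76, drug-resistant S. aureus S18713, E. coli Vogel, Shigella sonnei C-10.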

Staphylococcus aureus [6] = experiment: Antibacterial activity against Staphylococcus aureus UC-76 assessed as growth inhibition by gradient plate test; format: functional; method in brief: as §2
Staphylococcus aureus [7] = experiment: Antibacterial activity against drug-resistant Staphylococcus aureus S18713 assessed as growth inhibition by gradient plate test; format: functional
Method in brief: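 In vitro test against a bacterial panel (S. faecalis MGH-2, S. aureus UC-76 and drug-resistant S18713, E. coli Vogel, Shigella sonnei C-10), run as a modified gradient plate procedure.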

Escherichia coli = experiment: Antibacterial activity against Escherichia coli Vogel assessed as growth inhibition by gradient plate test; format: functional; method in brief: as §2
Shigella sonnei = experiment: Antibacterial activity against Shigella sonnei C-10 assessed as growth inhibition by gradient plate test; format: functional; method in brief: as §2
Plasmodium gallinaceum [8] = experiment: Antimalarial activity against sporozoite stage of Plasmodium gallinaceum infected in white leghorn cockerel assessed as increase in mean survival time at 480 mg/kg, sc administered through peanut oil on day of infection; format: functional; conditions: route subcutaneous
Plasmodium gallinaceum [9] = experiment: Antimalarial activity against sporozoite stage of Plasmodium gallinaceum infected in white leghorn cockerel assessed as increase in mean survival time at 120 mg/kg, sc administered through peanut oil on day of infection; format: functional; conditions: route subcutaneous
Plasmodium gallinaceum [10] = experiment: Antimalarial activity against sporozoite stage of Plasmodium gallinaceum infected in white leghorn cockerel assessed as increase in mean survival time at 30 mg/kg, sc administered through peanut oil on day of infection; format: functional; conditions: route subcutaneous
Plasmodium gallinaceum [11] = experiment: Antimalarial activity against sporozoite stage of Plasmodium gallinaceum infected in white leghorn cockerel assessed as survival over 30 days at 480 mg/kg, sc administered through peanut oil on day of infection; format: functional, organism-based; design: dose 480 mg/kg
Plasmodium gallinaceum [12] = experiment: Antimalarial activity against sporozoite stage of Plasmodium gallinaceum infected in white leghorn cockerel assessed as survival over 30 days at 120 mg/kg, sc administered through peanut oil on day of infection; format: functional, organism-based; design: dose 120 mg/kg
Plasmodium gallinaceum [13] = experiment: Antimalarial activity against sporozoite stage of Plasmodium gallinaceum infected in white leghorn cockerel assessed as survival over 30 days at 60 mg/kg, sc administered through peanut oil on day of infection; format: functional, organism-based; design: dose 60 mg/kg
Plasmodium gallinaceum [14] = experiment: Antimalarial activity against sporozoite stage of Plasmodium gallinaceum infected in white leghorn cockerel assessed as survival over 30 days at 30 mg/kg, sc administered through peanut oil on day of infection; format: functional, organism-based; design: dose 30 mg/kg
Plasmodium gallinaceum [15] = experiment: Antimalarial activity against sporozoite stage of Plasmodium gallinaceum infected in white leghorn cockerel assessed as survival over 30 days at 3.75 mg/kg, sc administered through peanut oil on day of infection; format: functional, organism-based; design: dose 3.75 mg/kg
Plasmodium gallinaceum [16] = experiment: Antimalarial activity against sporozoite stage of Plasmodium gallinaceum infected in white leghorn cockerel assessed as survival over 30 days at 15 mg/kg, sc administered through peanut oil on day of infection; format: functional, organism-based; design: dose 15 mg/kg
Plasmodium berghei [17] = experiment: Antimalarial activity against trophozoite stage of Plasmodium berghei infected in mouse assessed as increase in mean survival time at 160 mg/kg, sc administered 72 hrs post infection; format: functional; conditions: route subcutaneous
Plasmodium gallinaceum [18] = experiment: Antimalarial activity against sporozoite stage of Plasmodium gallinaceum infected in white leghorn cockerel assessed as survival over 30 days at 320 mg/kg, sc administered through peanut oil on day of infection; format: functional, organism-based; design: dose 320 mg/kg
Plasmodium gallinaceum [19] = experiment: Antimalarial activity against sporozoite stage of Plasmodium gallinaceum infected in white leghorn cockerel assessed as survival over 30 days at 80 mg/kg, sc administered through peanut oil on day of infection; format: functional, organism-based; design: dose 80 mg/kg
Plasmodium gallinaceum [20] = experiment: Antimalarial activity against sporozoite stage of Plasmodium gallinaceum infected in white leghorn cockerel assessed as survival over 30 days at 20 mg/kg, sc administered through peanut oil on day of infection; format: functional, organism-based; design: dose 20 mg/kg
Plasmodium gallinaceum [21] = experiment: Antimalarial activity against sporozoite stage of Plasmodium gallinaceum infected in white leghorn cockerel assessed as increase in mean survival time at 7.5 mg/kg, sc administered through peanut oil on day of infection; format: functional; conditions: route subcutaneous
Plasmodium gallinaceum [22] = experiment: Antimalarial activity against sporozoite stage of Plasmodium gallinaceum infected in white leghorn cockerel assessed as increase in mean survival time at 3.75 mg/kg, sc administered through peanut oil on day of infection; format: functional; conditions: route subcutaneous

SMILES	Activity (Plasmodium berghei [1])	MIC (Enterococcus faecalis)	MIC (Staphylococcus aureus [6])	MIC (Staphylococcus aureus [7])	MIC (Escherichia coli)	MIC (Shigella sonnei)	also measured
Nc1nc(N)c2nc(CNc3ccc(Cl)c(Cl)c3)c[n+]([O-])c2n1	inactive	–	–	–	–	–	–
CCN(Cc1c[n+]([O-])c2nc(N)nc(N)c2n1)c1ccc(OC)cc1	inactive	–	–	–	–	–	–
CN(Cc1cnc2nc(N)nc(N)c2n1)c1cccc2ccccc12	–	< 0.25 µg/mL	1 µg/mL (≈ 3.02 µM)	> 2.5 µg/mL	> 25 µg/mL	> 25 µg/mL	Activity (Plasmodium berghei [2]): Active; Survival (Plasmodium berghei [3]): 5.4 days; Activity (Plasmodium cynomolgi [4]): inactive; Activity (Plasmodium cynomolgi [5]): inactive
CN(C)C=O.Nc1nc(N)c2nc(CNc3ccc(Cl)c(Cl)c3)cnc2n1	inactive	< 0.25 µg/mL	< 0.25 µg/mL	< 0.25 µg/mL	> 25 µg/mL	> 25 µg/mL	–
CN(C)C=O.Nc1nc(N)c2nc(CN3CCCCC3c3ccccc3)cnc2n1 (configuration not stated)	–	–	–	–	–	–	Survival (Plasmodium gallinaceum [8]): 0.3 days; Survival (Plasmodium gallinaceum [9]): 0.2 days; Survival (Plasmodium gallinaceum [10]): 0.1 days
CC(C)N(Cc1c[n+]([O-])c2nc(N)nc(N)c2n1)c1ccc(Cl)c(Cl)c1	inactive	–	–	–	–	–	–
CCCN(Cc1cnc2nc(N)nc(N)c2n1)c1ccc(Cl)c(Cl)c1	inactive	< 0.25 µg/mL	< 0.25 µg/mL	< 0.25 µg/mL	> 25 µg/mL	> 25 µg/mL	Activity (Plasmodium gallinaceum [11]): Active; Activity (Plasmodium gallinaceum [12]): Active; Activity (Plasmodium gallinaceum [13]): Active; Activity (Plasmodium gallinaceum [14]): Active; Activity (Plasmodium gallinaceum [15]): Active
CCCN(Cc1c[n+]([O-])c2nc(N)nc(N)c2n1)c1ccc(Cl)c(Cl)c1	inactive	–	–	–	–	–	–
CC(C)N(Cc1cnc2nc(N)nc(N)c2n1)c1ccc(Cl)cc1.CN(C)C=O	inactive	< 0.25 µg/mL	< 0.25 µg/mL	1.5 µg/mL	> 25 µg/mL	> 25 µg/mL	Activity (Plasmodium gallinaceum [11]): Active; Activity (Plasmodium gallinaceum [12]): Active; Activity (Plasmodium gallinaceum [13]): Active; Activity (Plasmodium gallinaceum [14]): Active; Activity (Plasmodium gallinaceum [16]): Active; Activity (Plasmodium gallinaceum [15]): Active
CCN(Cc1cnc2nc(N)nc(N)c2n1)c1ccc(Cl)cc1	inactive	< 0.25 µg/mL	< 0.25 µg/mL	1.5 µg/mL (≈ 4.55 µM)	> 25 µg/mL	> 25 µg/mL	–
CN(Cc1c[n+]([O-])c2nc(N)nc(N)c2n1)c1ccc(Cl)cc1	inactive	–	–	–	–	–	–
CN(Cc1cnc2nc(N)nc(N)c2n1)c1ccc(Cl)cc1	inactive	< 0.25 µg/mL	1.5 µg/mL (≈ 4.75 µM)	2 µg/mL (≈ 6.33 µM)	> 25 µg/mL	> 25 µg/mL	–
CC(C)N(Cc1c[n+]([O-])c2nc(N)nc(N)c2n1)c1ccc(Cl)cc1	inactive	–	–	–	–	–	–
COc1cc(N(C)Cc2cnc3nc(N)nc(N)c3n2)cc(OC)c1OC	–	< 0.25 µg/mL	< 0.25 µg/mL	< 0.25 µg/mL	> 25 µg/mL	> 25 µg/mL	Activity (Plasmodium berghei [2]): Active; Survival (Plasmodium berghei [17]): 8.5 days
COc1cc(N(C)Cc2c[n+]([O-])c3nc(N)nc(N)c3n2)cc(OC)c1OC	inactive	–	–	–	–	–	–
Nc1nc(N)c2nc(CN(C=O)c3ccc(Cl)c(Cl)c3)cnc2n1	inactive	< 0.25 µg/mL	1 µg/mL (≈ 2.75 µM)	2 µg/mL (≈ 5.49 µM)	> 25 µg/mL	> 25 µg/mL	–
CN(Cc1cnc2nc(N)nc(N)c2n1)c1ccc(Cl)c(Cl)c1	inactive	< 0.25 µg/mL	< 0.25 µg/mL	1.5 µg/mL (≈ 4.28 µM)	> 25 µg/mL	> 25 µg/mL	–
CCN(Cc1cnc2nc(N)nc(N)c2n1)c1ccc(OC)cc1	inactive	< 0.25 µg/mL	< 0.25 µg/mL	< 0.25 µg/mL	> 25 µg/mL	> 25 µg/mL	Activity (Plasmodium gallinaceum [18]): Active; Activity (Plasmodium gallinaceum [19]): Active; Activity (Plasmodium gallinaceum [20]): Active
CN(Cc1c[n+]([O-])c2nc(N)nc(N)c2n1)c1ccc(Cl)c(Cl)c1	inactive	–	–	–	–	–	–
CCN(Cc1c[n+]([O-])c2nc(N)nc(N)c2n1)c1ccc(Cl)cc1	inactive	–	–	–	–	–	–
CCOC(=O)c1ccc(N(C)Cc2cnc3nc(N)nc(N)c3n2)cc1	inactive	–	–	–	–	–	Activity (Plasmodium gallinaceum [11]): Active; Activity (Plasmodium gallinaceum [12]): Active; Activity (Plasmodium gallinaceum [13]): Active
CC(C)N(Cc1cnc2nc(N)nc(N)c2n1)c1ccc(Cl)c(Cl)c1	inactive	< 0.25 µg/mL	< 0.25 µg/mL	< 0.25 µg/mL	> 25 µg/mL	> 25 µg/mL	–
CN(Cc1c[n+]([O-])c2nc(N)nc(N)c2n1)c1cccc2ccccc12	inactive	–	–	–	–	–	–
Nc1nc(N)c2nc(CN3CCCc4ccccc43)cnc2n1	–	–	–	–	–	–	Activity (Plasmodium gallinaceum [11]): Active; Activity (Plasmodium gallinaceum [12]): Active; Activity (Plasmodium gallinaceum [13]): Active; Activity (Plasmodium gallinaceum [14]): Active; Survival (Plasmodium gallinaceum [21]): 2.3 days; Survival (Plasmodium gallinaceum [22]): 1.3 days
